Activity calls are given as the source filed them. The rule behind the calls is not given here.
Tests used:
[1] = tested on: Trypanosoma cruzi; test: Antitrypanosomal activity against Trypanosoma cruzi Y infected in mouse assessed as decrease in mouse mortality at 200 mg/kg, po upto 40 days post infection; format: functional, organism-based; set-up: dose 200 mg/kg
In short: (§1)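 Male Swiss mice (6–8 weeks, 18–20 g), 8–10 per group, infected i.p. with 10^4 bloodstream trypomastigotes (Y strain). On dpi 5, a single 200 mg/kg oral gavage dose was given in water with 10% Tween-80. Parasitemia was counted daily from dpi 6 to 21 by the Pizzi-Brener method. Body weight was recorded weekly. Mortality was recorded daily, and cumulative mortality at 40 dpi and M50 were calculated.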

[2] = tested on: Trypanosoma cruzi; test: Antitrypanosomal activity against Trypanosoma cruzi Y infected in mouse assessed as decrease in parasitemia in blood at 200 mg/kg, po upto 40 days post infection; format: functional; in short: as §1
[3] = tested on: Trypanosoma cruzi; test: Antitrypanosomal activity against Trypanosoma cruzi infected in mouse assessed as reduction in inflammatory foci in cardiac muscle at 100 mg/kg, po after 6 days post infection; format: functional, organism-based; set-up: dose 100 mg/kg; settings: Muscle tissue
In short: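 Infected mice were dosed by gavage at 100 mg/kg daily for 10 days from dpi 6. Two mice per group were euthanized at 14 dpi. Paraffin heart sections were stained with hematoxylin-eosin. Under a 40× objective, parasite nests and inflammatory foci (≥10 mononuclear cells) were counted per mm2 over 30 fields.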

[4] = tested on: Mus musculus; test: Toxicity in mouse assessed as body weight at 400 mg/kg, po after 4 days; format: organism-based; set-up: dose 400 mg/kg, route oral; settings: in vivo, 96 h
In short: (§2)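 Uninfected male Swiss mice, 8–10 per group, received by gavage either a single 400 mg/kg dose or 10 doses of 100 mg/kg (vehicle water with 10% Tween-80). GOT, GPT and urea were measured directly in blood with the Reflotron system, and body weight was recorded. Single-dose toxicity was analyzed 4 days after treatment.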

[5] = tested on: Trypanosoma cruzi; test: Antitrypanosomal activity against Trypanosoma cruzi trypomastigotes assessed as parasite body rounding at 17 uM after 24 hrs by scanning electron microscopy; format: functional, organism-based
In short: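 Trypomastigotes (5 × 10^6/ml) were treated for 24 h and adhered to poly-L-lysine coverslips. They were fixed in 2.5% glutaraldehyde in 0.1 M cacodylate (pH 7.2) for 40 min and postfixed for 30 min in 1% OsO4, 0.8% ferricyanide and 2.5 mM CaCl2. Samples were acetone-dehydrated, critical-point dried, gold-coated (20 nm) and examined by scanning EM.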

[6] = tested on: Trypanosoma cruzi; test: Antitrypanosomal activity against Trypanosoma cruzi amastigotes infected in mouse embryo heart muscle cells assessed as endocytic index at 40 uM; format: functional, organism-based
In short: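 Mouse embryo heart muscle cells (10^5/well) were plated on gelatin-coated coverslips and infected after 24 h with trypomastigotes at 10:1 parasite/host cell. After another 24 h, cultures were washed and exposed to compounds at 10–40 µM final. At intervals, cells were fixed in Bouin's solution and stained with Giemsa. Percent infection and endocytic index (parasites/100 cells) were counted, and IC50 was derived.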

[7] = tested on: Trypanosoma cruzi; test: Antitrypanosomal activity against Trypanosoma cruzi trypomastigotes assessed as increase in vesicles size near the flagellar pocket at 17 uM after 24 hrs by Transmission electron microscopy; format: functional, organism-based
In short: (§3)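 Y-strain bloodstream trypomastigotes (5 × 10^6/ml) were treated for 24 h, washed in PBS, and fixed in 2.5% glutaraldehyde in 0.1 M cacodylate (pH 7.2). They were postfixed with OsO4/ferricyanide/CaCl2, dehydrated in acetone, and embedded in epoxy. Ultrathin sections were stained with uranyl acetate and lead citrate and examined by transmission EM.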

[8] = tested on: Trypanosoma cruzi; test: Antitrypanosomal activity against Trypanosoma cruzi trypomastigotes assessed as alteration in autophagosome-like structure formation at 17 uM after 24 hrs by Transmission electron microscopy; format: functional, organism-based; in short: as §3
[9] = Cytotoxicity against swiss mouse HMC after 48 hrs by MTT assay; settings: read-out: LC50
In short: (§4)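 Uninfected host cells were exposed to compounds at 37°C for 2 days, with compound stocks in DMSO. Cells were Swiss mouse peritoneal macrophages or primary mouse embryo heart muscle cells (18-day embryos, trypsin/collagenase dissociated, gelatin-coated coverslips, DMEM with horse and fetal calf sera, chicken embryo extract). Viability was read by MTT at 490 nm to give LC50.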

[10] = tested on: Trypanosoma cruzi; test: Antitrypanosomal activity against Trypanosoma cruzi infected in mouse assessed as decrease in parasitemia in blood at 100 mg/kg, po after 6 days post infection; format: functional
In short: (§5)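 Male Swiss mice, 8–10 per group, infected i.p. with 10^4 bloodstream trypomastigotes. From dpi 6, mice received 10 consecutive daily gavage doses of 100 mg/kg in water with 10% Tween-80. Parasitemia was read daily on dpi 6–21 by the Pizzi-Brener method. Mortality was noted daily, and %CM at 40 dpi and M50 were calculated.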

[11] = tested on: Mus musculus; test: Toxicity in mouse assessed as urea level in blood at 400 mg/kg, po after 4 days; format: organism-based; set-up: dose 400 mg/kg, route oral; settings: in vivo, 96 h; in short: as §2
[12] = tested on: Trypanosoma cruzi; test: Antitrypanosomal activity against Trypanosoma cruzi amastigotes infected in mouse peritoneal macrophages assessed as inhibition of infection at 30 uM after 1-4 days; format: functional, organism-based
In short: (§6)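 Swiss mouse peritoneal macrophages (3 × 10^5/well) were plated for 24 h, then infected with Y-strain trypomastigotes (10:1) in DMEM with 10% FCS for 3 h. Free parasites were washed off, and compounds were added at 2.5–30 µM final for 1–4 days. Cells were fixed in Bouin's solution and stained with Giemsa. Percent infection and endocytic index (parasites/100 cells) were counted, and IC50 was derived. Three independent experiments.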

[13] = Cytotoxicity against Swiss mouse peritoneal macrophages after 48 hrs by MTT assay; format: cell-based, Peritoneal macrophage cell; settings: read-out: LC50; in short: as §4
[14] = tested on: Trypanosoma cruzi; test: Antitrypanosomal activity against Trypanosoma cruzi infected in mouse assessed as decrease in mortality rate at 100 mg/kg, po after 6 days post infection; format: functional, organism-based; set-up: dose 100 mg/kg; in short: as §5
[15] = tested on: Trypanosoma cruzi; test: Antitrypanosomal activity against Trypanosoma cruzi amastigotes infected in mouse peritoneal macrophages assessed as endocytic index at 30 uM after 1-4 days; format: functional, organism-based; in short: as §6
[16] = tested on: Mus musculus; test: Toxicity in mouse assessed as GPT level in blood at 400 mg/kg, po after 4 days; format: organism-based; set-up: dose 400 mg/kg, route oral; settings: in vivo, 96 h; in short: as §2
[17] = tested on: Mus musculus; test: Toxicity in mouse assessed as GOT level in blood at 400 mg/kg, po after 4 days; format: organism-based; set-up: dose 400 mg/kg, route oral; settings: in vivo, 96 h; in short: as §2
[18] = tested on: Trypanosoma cruzi; test: Antitrypanosomal activity against Trypanosoma cruzi Y infected in mouse assessed as decrease in mouse mortality at 200 mg/kg, po after 20 days post infection; format: functional, organism-based; set-up: dose 200 mg/kg; in short: as §1

For `Cn1c([N+](=O)[O-])cnc1-c1nnc(N/N=C\c2ccccc2O)s1`, the Activity [1] was “inactive” and the Activity [2] was “inactive”.

In the case of `Cn1c([N+](=O)[O-])cnc1-c1nnc(N/N=C\c2ccc(Br)cc2)s1`, the Activity [3] is reported as “Active”, the Activity [1] is reported as “Active” and the Activity [4] is reported as 25.2 g. For the same compound, the Activity [5] was “Active”, the Activity [6] was “inactive” and the Activity [7] was “Active”. The Activity [8] was “Active”, the CC50 at 48 h [9] was greater than 120 µM and the Activity [10] was “inactive”. For the same compound, the Activity [11] was 62.7 mg/dL, the Activity [12] was “inactive” and the Activity [2] was 60%. The CC50 at 48 h [13] was greater than 60 µM, the Activity [14] was “Active” and the Activity [15] was “inactive”. The Activity [16] was 27.9 U/L and the Activity [17] was 118 U/L.

For `Cn1c([N+](=O)[O-])cnc1-c1nnc(N/N=C\c2ccc([N+](=O)[O-])cc2)s1`, the Activity [2] was “Active” and the Activity [18] was “inactive”.

For `COc1ccc(/C=N\Nc2nnc(-c3ncc([N+](=O)[O-])n3C)s2)cc1O`, the Activity [1] was “inactive” and the Activity [2] was “inactive”.

From ChEMBL document CHEMBL1255468 (Antimicrob Agents Chemother, 2010)
